Assay results gathered from unrelated publications.
Lines come from different studies, so protocols differ.
Method: competition with immobilised ligand
RPS6KA5 N-terminal kinase domain: Ribosomal protein S6 kinase alpha-5, N-terminal kinase domain (RPS6KA5, Homo sapiens, UniProt O75582)
RPS6KA5 C-terminal kinase domain: Ribosomal protein S6 kinase alpha-5, C-terminal kinase domain (RPS6KA5, Homo sapiens, UniProt O75582)

`c1cnn2ncc(-c3ccnc(N4CCC45COC5)n3)c2c1` gave a remaining binding of 100% (RPS6KA5 N-terminal kinase domain; binding; 1 µM).
For `O=C(c1ccc(Nc2nccc(-c3cc4ccccc4s3)n2)cc1)N1CCC(N2CCCC2)CC1`, the remaining binding was 86% (RPS6KA5 C-terminal kinase domain; binding; 1 µM).
With `COc1ccc2c(c1)O[C@@H](c1ccc(OC)c(OC)c1)C[C@H]2NC(=O)C1(c2ccc3c(c2)OC(F)(F)O3)CC1` the remaining binding was 100% (RPS6KA5 C-terminal kinase domain; cell-free assay; 1 µM).
`O=C(NCCCN1CCOCC1)c1ccc(Nc2nccc(-c3cc4ccccc4s3)n2)cc1` gave a remaining binding of 100% (RPS6KA5 C-terminal kinase domain; binding; 1 µM).
The remaining binding of `N[C@H]1CCN(c2nccc(-c3cnn4ncccc34)n2)C1` is reported as 100% (RPS6KA5 N-terminal kinase domain; binding; 1 µM).
With `COc1cnc(Nc2cccc(S(N)(=O)=O)c2)nc1N1CCN(c2ccccc2)C(=O)C1` the remaining binding was 99% (RPS6KA5 N-terminal kinase domain; binding; 1 µM).
With `O=C(NCCCN1CCOCC1)c1ccc(Nc2ncc(Cl)c(-c3ccc(Cl)s3)n2)cc1` the remaining binding was 100% (RPS6KA5 N-terminal kinase domain; binding; 1 µM).
The remaining binding of `CN([C@@H]1CCc2c(CC(=O)O)c3cc(S(C)(=O)=O)ccc3n2C1)S(=O)(=O)c1ccc(F)cc1` is reported as 85% (RPS6KA5 N-terminal kinase domain; cell-free assay; 1 µM).
`C[C@@H](c1ccc(-n2cnc3c(N)ncnc32)cc1)N1CCc2nn(C)c(Cc3ccccc3)c2C1=O` has a remaining binding of 92% (RPS6KA5 C-terminal kinase domain; binding; 0.1 µM).
`COc1ncc2cc3ccccc3nc2c1C#N` gave a remaining binding of 88% (RPS6KA5 C-terminal kinase domain; cell-free assay; 5 µM).
The remaining binding of `F[C@@H]1CCN(c2nccc(-c3cnn4ncccc34)n2)C1` is reported as 100% (RPS6KA5 N-terminal kinase domain; binding; 1 µM).
For `O=C(O)[C@@H]1[C@@H](Cn2nnc3ccccc3c2=O)CC[C@H]1C(=O)c1ccc(OCCC2CCOCC2)cc1`, the remaining binding was 100% (RPS6KA5 C-terminal kinase domain; cell-free assay; 1 µM).
`CCN1CCN(Cc2ccc(C(=O)Nc3ccc(C)c(Oc4ccc5c(c4)CC(=O)N5)c3)cc2C(F)(F)F)CC1` has a remaining binding of 100% (RPS6KA5 N-terminal kinase domain; binding; 1 µM).
`O=C(c1ccc(Nc2ncc(Cl)c(-c3cc4ccccc4s3)n2)cc1)N1CCC(N2CCCC2)CC1` has a remaining binding of 54% (RPS6KA5 C-terminal kinase domain; binding; 1 µM).
For `CCC(=O)N[C@H]1CC[C@@H](C(=O)N(C)c2ccc(-c3nc4ccccc4o3)cc2)C1`, the remaining binding was 68% (RPS6KA5 C-terminal kinase domain; cell-free assay; 1 µM).
`O=C(c1ccc(Nc2ncc(Cl)c(-c3ccc(Cl)s3)n2)cc1)N1CCC(N2CCCC2)CC1` gave a remaining binding of 48% (RPS6KA5 C-terminal kinase domain; binding; 1 µM).
For `Cc1cnn2ncc(-c3ccnc(N(C)C)n3)c2c1`, the remaining binding was 100% (RPS6KA5 C-terminal kinase domain; binding; 1 µM).
`c1cncc(-c2cccc(Nc3nccc(NC4CCCCC4)n3)c2)c1` gave a remaining binding of 100% (RPS6KA5 N-terminal kinase domain; binding; 10 µM).
`CNC(=O)[C@@H]1CC[C@@H](n2c(-c3ccc4cnccc4c3)nc3ccc(C(=O)NCc4cccc(C(N)=O)c4)cc32)C1` gave a remaining binding of 100% (RPS6KA5 C-terminal kinase domain; binding; 1 µM).
With `C[C@@H]1CCN(c2nccc(-c3cnn4ncccc34)n2)C1` the remaining binding was 70% (RPS6KA5 N-terminal kinase domain; binding; 1 µM).
`O=C(NCC1CCOCC1)c1n[nH]cc1NC(=O)c1c(F)cccc1F` gave a remaining binding of 79% (RPS6KA5 N-terminal kinase domain; binding; 1 µM).
`C[C@H](c1ccnc(Nc2nc3ccc(-c4cc(N(C)C)ncn4)cc3[nH]2)c1)N1CCN(C(=O)CC(F)(F)F)CC1` gave a remaining binding of 61% (RPS6KA5 C-terminal kinase domain; cell-free assay; 0.1 µM).
`C=CC(=O)N1CCC(C(=O)NCC(=O)N2CCN(c3nc(-c4cnc(N)nc4C(F)F)nc(N4CCOCC4)n3)CC2)CC1` gave a remaining binding of 100% (RPS6KA5 N-terminal kinase domain; binding; 1 µM).
With `Cc1cnc(Nc2ccc(C(=O)N3CCC(N4CCCC4)CC3)cc2)nc1-c1cc2ccccc2s1` the remaining binding was 100% (RPS6KA5 N-terminal kinase domain; binding; 1 µM).
The remaining binding of `CN(C)C(=O)Cn1cc(-c2nc([C@@](C)(c3ccc(-c4cnc(N)nc4)cc3)C3CC3)no2)cn1` is reported as 92% (RPS6KA5 C-terminal kinase domain; cell-free assay; 1 µM).
`O=C(Nc1c[nH]nc1C(=O)NC1CCNCC1)c1cc(F)cc(F)c1` gave a remaining binding of 100% (RPS6KA5 C-terminal kinase domain; binding; 1 µM).
With `Cc1noc([C@H]2C[C@@H](c3ccc(C(F)(F)F)cc3)CN(C(=O)N3CCS(=O)(=O)C3)C2)n1` the remaining binding was 100% (RPS6KA5 C-terminal kinase domain; cell-free assay; 1 µM).
`CN(C)c1ncc(F)c(-c2cnn3ncccc23)n1` gave a remaining binding of 98% (RPS6KA5 N-terminal kinase domain; binding; 1 µM).
`Nc1ncc2c(n1)-c1c([nH]c3ccc(C#CC4CC4)cc13)CCCC2` has a remaining binding of 100% (RPS6KA5 C-terminal kinase domain; binding; 1 µM).
The remaining binding of `COc1cnc(Nc2cccc(S(N)(=O)=O)c2)nc1N1CCN(c2ccccc2)CC1` is reported as 92% (RPS6KA5 N-terminal kinase domain; binding; 1 µM).
For `CN(CCCC(F)(F)F)c1nccc(-c2cnn3ncccc23)n1`, the remaining binding was 100% (RPS6KA5 C-terminal kinase domain; binding; 1 µM).
`Cn1nc(C(=O)NCc2ccc(C(=O)O)cc2)cc1-c1ccc2[nH]ccc2c1` gave a remaining binding of 76% (RPS6KA5 N-terminal kinase domain; cell-free assay; 0.1 µM).
